Test results: ChEMBL document CHEMBL5375965, “Discovery of New Broad-Spectrum Anti-Infectives for Eukaryotic Pathogens Using Bioorganometallic Chemistry” (J Med Chem, 2023)
Calls of active or inactive are those of the source. The calls are words filed in the database; no cut-off is given here.

Tests used:
Brugia pahangi [1] = experiment: Antinematodal activity against Brugia pahangi infected in mongolian jirds assessed as increase in number of deformed eggs at 10 mg/kg, po administered twice daily for 5 days; type: functional, organism-based; details: time 5.0 day
Outline: (§1)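 Male jirds (5–7 weeks, 50–60 g) infected ip with 200 L3. Oral dosing in 5% glucose started 5 months post-infection; vehicle received 5% glucose. Necropsy 5 days after last dose (6 animals/treated group, 9 vehicle). Worms recovered and counted. Ex vivo MF release compared by Kruskal–Wallis/Dunn. Embryograms were scored blinded by hemocytometer, ≥200 stages per female, 6–9 females/group, and analysed by two-way ANOVA/Dunnett versus vehicle.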

Brugia pahangi [2] = experiment: Antinematodal activity against Brugia pahangi infected in mongolian jirds assessed as reduction in worm fecundity at 10 mg/kg, po administered twice daily for 5 days; type: functional, organism-based; details: time 5.0 day; outline: as §1
Trichuris muris [3] = experiment: Antinematodal activity against Trichuris muris assessed as inhibition of worm motility at day 1 by worminator analysis; type: functional
Outline: (§2)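 Two adult worms per well in RPMI-1640 (25 mM HEPES, 2.0 g/L NaHCO₃, 5% heat-inactivated FBS, 1X antibiotic/antimycotic), 4 replicate wells, 6 days at 37°C, 5% CO₂. Motility recorded 60 s per plate as pixels displaced/s on days 0, 1, 2, 3 and 6. Inhibition = (1 − treated MMU/mean 1% DMSO control MMU) × 100, floored at zero. IC₅₀ from 3- and 6-point dilutions.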

Brugia pahangi [4] = experiment: Antinematodal activity against Brugia pahangi infected in mongolian jirds assessed as deformed embryos with globular material pre-infected for 5 months followed by compound addition at 10 mg/kg, po administered twice daily for 5 days; type: functional, organism-based; details: time 5.0 day
Outline: (§3)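 Male jirds (5–7 weeks, 50–60 g) infected ip with 200 L3. At 5 months, dosed orally in 5% glucose; vehicle received 5% glucose. Necropsy 5 days after last dose. Adult females fixed in 2.5% glutaraldehyde/2% paraformaldehyde in 0.1 M cacodylate, Spurr-embedded, ultrathin sections contrasted with uranyl substitute and lead citrate, imaged by TEM.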

Trichuris muris [5] = experiment: Antinematodal activity against Trichuris muris by worminator analysis; type: functional, organism-based; outline: as §2
Trichuris muris [6] = experiment: Downregulation of mitochondrial acyl carrier reductase expression in Trichuris muris at 100 uM incubated for 2 to 3 hrs; type: functional; details: time 2-3 hrs
Outline: (§4)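 Adult female worms exposed in vitro to compound or 1% DMSO vehicle, then frozen at −80°C. RNA-seq reads aligned to the T. muris genome (PRJEB126, WBPS16) with STAR and counted per gene with featureCounts. Expression expressed as FPKM. Fold changes and significance relative to DMSO controls calculated with DESeq2.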

Saccharomyces cerevisiae [7] = experiment: Antifungal activity against Saccharomyces cerevisiae harboring heterozygous PMP1 deletion mutant assessed as sensitivity by measuring ratio of control intensity to treatment intensity by chemogenomic screening analysis relative to control; type: functional
Brugia pahangi [8] = experiment: Antinematodal activity against Brugia pahangi infected in mongolian jirds assessed as reduction in number of microfilarial release at 10 mg/kg, po administered twice daily for 5 days; type: functional, organism-based; details: time 5.0 day; outline: as §1
Brugia pahangi [9] = experiment: Antinematodal activity against Brugia pahangi infected in mongolian jirds assessed as reduction in number of eggs at 10 mg/kg, po administered twice daily for 5 days; type: functional, organism-based; details: time 5.0 day; outline: as §1
Brugia pahangi [10] = experiment: Antinematodal activity against Brugia pahangi infected in mongolian jirds assessed as reduction in worm burden at 10 mg/kg, po administered twice daily for 5 days; type: functional, organism-based; details: time 5.0 day; outline: as §1
Brugia pahangi [11] = experiment: Antinematodal activity against Brugia pahangi infected in mongolian jirds assessed as deformed embryos with vacuolated spaces pre-infected for 5 months followed by compound addition at 10 mg/kg, po administered twice daily for 5 days; type: functional, organism-based; details: time 5.0 day; outline: as §3
Saccharomyces cerevisiae [12] = experiment: Antifungal activity against Saccharomyces cerevisiae harboring heterozygous PMC1 deletion mutant assessed as sensitivity by measuring ratio of control intensity to treatment intensity by chemogenomic screening analysis relative to control; type: functional
Trichuris muris [13] = experiment: Antinematodal activity against Trichuris muris assessed as inhibition of worm motility at day 2 by worminator analysis; type: functional; details: time 2 day; outline: as §2
Brugia pahangi [14] = experiment: Antinematodal activity against Brugia pahangi infected in mongolian jirds assessed as tissue damage in reproductive tracts pre-infected for 5 months followed by compound addition at 10 mg/kg, po administered twice daily for 5 days; type: functional, organism-based; details: time 5.0 day; outline: as §3
Brugia pahangi [15] = experiment: Antinematodal activity against Brugia pahangi assessed as inhibition of worm motility at day 1 by worminator analysis; type: functional; details: time 1 day
Outline: as §2, with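 “Single” for “Two”, “female worm” for “worms”, “plate” for “plate as pixels displaced/s”, “6 as pixels displaced/s.” for “6.”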

Trichuris muris [16] = experiment: Downregulation of acyl-CoA synthetase expression in Trichuris muris at 100 uM incubated for 2 to 3 hrs; type: functional; details: time 2-3 hrs; outline: as §4
Brugia pahangi [17] = experiment: Antinematodal activity against Brugia pahangi assessed as inhibition of worm motility at day 6 by worminator analysis; type: functional; details: time 6 day
Outline: as §2, with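 “Single” for “Two”, “female worm” for “worms”, “plate” for “plate as pixels displaced/s”, “6 as pixels displaced/s.” for “6.”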

Brugia pahangi [18] = experiment: Antinematodal activity against Brugia pahangi infected in mongolian jirds assessed as deformed embryos with punctate pre-infected for 5 months followed by compound addition at 10 mg/kg, po administered twice daily for 5 days; type: functional, organism-based; details: time 5.0 day; outline: as §3
Brugia pahangi [19] = experiment: Antinematodal activity against Brugia pahangi infected in mongolian jirds assessed as embryos with mature lysosomes pre-infected for 5 months followed by compound addition at 10 mg/kg, po administered twice daily for 5 days; type: functional, organism-based; details: time 5.0 day; outline: as §3
Brugia pahangi [20] = experiment: Antinematodal activity against Brugia pahangi assessed as inhibition of worm motility measured immediately by worminator analysis; type: functional
Outline: as §2, with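 “Single” for “Two”, “female worm” for “worms”, “plate” for “plate as pixels displaced/s”, “6 as pixels displaced/s.” for “6.”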

Saccharomyces cerevisiae [21] = experiment: Antifungal activity against Saccharomyces cerevisiae harboring heterozygous RSC9 deletion mutant assessed as sensitivity by measuring ratio of control intensity to treatment intensity by chemogenomic screening analysis relative to control; type: functional
Saccharomyces cerevisiae [22] = experiment: Antifungal activity against Saccharomyces cerevisiae harboring heterozygous RPC19 deletion mutant assessed as sensitivity by measuring ratio of control intensity to treatment intensity by chemogenomic screening analysis relative to control; type: functional
Trichuris muris [23] = experiment: Downregulation of Wnt gene expression in Trichuris muris at 100 uM incubated for 2 to 3 hrs; type: functional; details: time 2-3 hrs; outline: as §4
Trichuris muris [24] = experiment: Antinematodal activity against Trichuris muris assessed as inhibition of worm motility at day 6 by worminator analysis; type: functional; details: time 6 day; outline: as §2
Brugia pahangi [25] = experiment: Antinematodal activity against Brugia pahangi infected in mongolian jirds assessed as embryos with autophagolysosomes pre-infected for 5 months followed by compound addition at 10 mg/kg, po administered twice daily for 5 days; type: functional, organism-based; details: time 5.0 day; outline: as §3
Trichuris muris [26] = experiment: Downregulation of Hippo gene expression in Trichuris muris at 100 uM incubated for 2 to 3 hrs; type: functional; details: time 2-3 hrs; outline: as §4
Trichuris muris [27] = experiment: Antinematodal activity against Trichuris muris assessed as inhibition of worm motility measured immediately by worminator analysis; type: functional; outline: as §2
Brugia pahangi [28] = experiment: Antinematodal activity against Brugia pahangi assessed as inhibition of worm motility at day 2 by worminator analysis; type: functional; details: time 2 day
Outline: as §2, with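 “Single” for “Two”, “female worm” for “worms”, “plate” for “plate as pixels displaced/s”, “6 as pixels displaced/s.” for “6.”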

Brugia pahangi [29] = experiment: Antinematodal activity against Brugia pahangi assessed as inhibition of worm motility at day 3 by worminator analysis; type: functional; details: time 3 day
Outline: as §2, with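 “Single” for “Two”, “female worm” for “worms”, “plate” for “plate as pixels displaced/s”, “6 as pixels displaced/s.” for “6.”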

Saccharomyces cerevisiae [30] = experiment: Antifungal activity against Saccharomyces cerevisiae harboring heterozygous YGR115C deletion mutant assessed as sensitivity by measuring ratio of control intensity to treatment intensity by chemogenomic screening analysis relative to control; type: functional
Brugia pahangi [31] = experiment: Antinematodal activity against Brugia pahangi infected in mongolian jirds assessed as reduction in reproductive output at 10 mg/kg, po administered twice daily for 5 days; type: functional, organism-based; details: time 5.0 day; outline: as §1
Trichuris muris [32] = experiment: Downregulation of AMPK gene expression in Trichuris muris at 100 uM incubated for 2 to 3 hrs; type: functional; details: time 2-3 hrs; outline: as §4
Trichuris muris [33] = experiment: Downregulation of fatty acid synthase expression in Trichuris muris at 100 uM incubated for 2 to 3 hrs; type: functional; details: time 2-3 hrs; outline: as §4
Trichuris muris [34] = experiment: Downregulation of mTOR gene expression in Trichuris muris at 100 uM incubated for 2 to 3 hrs; type: functional; details: time 2-3 hrs; outline: as §4
Trichuris muris [35] = experiment: Antinematodal activity against Trichuris muris assessed as inhibition of worm motility at day 5 by worminator analysis; type: functional; details: time 5 day
Brugia pahangi [36] = experiment: Antinematodal activity against Brugia pahangi by worminator analysis; type: functional, organism-based
Outline: as §2, with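 “Single” for “Two”, “female worm” for “worms”, “plate” for “plate as pixels displaced/s”, “6 as pixels displaced/s.” for “6.”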

Candida albicans [37] = experiment: Antifungal activity against Candida albicans CAAL28 infected in BALB/c mouse candidiasis model administered once daily for 3 days; type: functional, organism-based; details: CAAL28, 72 h
Candida albicans [38] = experiment: Antifungal activity against Candida albicans CAAL28 infected in BALB/c mouse candidiasis model assessed as animal survival pre-infected for 1 hr followed by compound addition at 10 mg/kg administered once daily for 3 days and measured on day 4 (reference value: 25%); type: functional; details: time 4 day
Saccharomyces cerevisiae [39] = experiment: Antifungal activity against Saccharomyces cerevisiae harboring heterozygous ENP1 deletion mutant assessed as sensitivity by measuring ratio of control intensity to treatment intensity by chemogenomic screening analysis relative to control; type: functional
Saccharomyces cerevisiae [40] = experiment: Antifungal activity against Saccharomyces cerevisiae harboring heterozygousYDL144C deletion mutant assessed as sensitivity by measuring ratio of control intensity to treatment intensity by chemogenomic screening analysis relative to control; type: functional
Saccharomyces cerevisiae [41] = experiment: Antifungal activity against Saccharomyces cerevisiae harboring heterozygous HYP2 deletion mutant assessed as sensitivity by measuring ratio of control intensity to treatment intensity by chemogenomic screening analysis relative to control; type: functional
Saccharomyces cerevisiae [42] = experiment: Antifungal activity against Saccharomyces cerevisiae harboring heterozygous UTP14 deletion mutant assessed as sensitivity by measuring ratio of control intensity to treatment intensity by chemogenomic screening analysis relative to control; type: functional
Saccharomyces cerevisiae [43] = experiment: Antifungal activity against Saccharomyces cerevisiae harboring heterozygous YPR136C deletion mutant assessed as sensitivity by measuring ratio of control intensity to treatment intensity by chemogenomic screening analysis relative to control; type: functional

## CC(C1C2CC3CC(C2)CC1C3)N(C)CC(O)(Cn1cncn1)c1ccc(F)cc1F.Cl (stereo not drawn)
Brugia pahangi [1]
  Activity: Active
Brugia pahangi [2]
  Activity: Active
Trichuris muris [3]
  inhibition (INH): 32%
Brugia pahangi [4]
  Activity: Active
Trichuris muris [5]
  IC50: 20.4 µM
Trichuris muris [6]
  Activity: Active
Saccharomyces cerevisiae [7]
  log2(ratio): -6.54
Brugia pahangi [8]
  Activity: Active
Brugia pahangi [9]
  Activity: Active
Brugia pahangi [10]
  Activity: Active
Brugia pahangi [11]
  Activity: Active
Saccharomyces cerevisiae [12]
  log2(ratio): -4.67
Trichuris muris [13]
  inhibition (INH): 42%
Brugia pahangi [14]
  Activity: Active
Brugia pahangi [15]
  inhibition (INH): 100%
Trichuris muris [16]
  Activity: Active
Brugia pahangi [17]
  inhibition (INH): 100%
Brugia pahangi [18]
  Activity: Active
Brugia pahangi [19]
  Activity: Active
Brugia pahangi [20]
  inhibition (INH): 100%
Saccharomyces cerevisiae [21]
  log2(ratio): -6.48
Saccharomyces cerevisiae [22]
  log2(ratio): -4.18
Trichuris muris [23]
  Activity: Active
Trichuris muris [24]
  inhibition (INH): 93%
Brugia pahangi [25]
  Activity: Active
Trichuris muris [26]
  Activity: Active
Trichuris muris [27]
  inhibition (INH): 10%
Brugia pahangi [28]
  inhibition (INH): 100%
Brugia pahangi [29]
  inhibition (INH): 99%
Saccharomyces cerevisiae [30]
  log2(ratio): -4.65
Brugia pahangi [31]
  Activity: Active
Trichuris muris [32]
  Activity: Active
Trichuris muris [33]
  Activity: Active
Trichuris muris [34]
  Activity: Active
Trichuris muris [35]
  inhibition (INH): 98%
Brugia pahangi [36]
  IC50: 2.2 µM

## OC(Cn1cncn1)(Cn1cncn1)c1ccc(F)cc1F [FLUCONAZOLE]
Trichuris muris [3]
  inhibition (INH): 6%
Trichuris muris [13]
  inhibition (INH): 21%
Candida albicans [37]
  IC50: > 100 µM
Brugia pahangi [15]
  inhibition (INH): 15%
Brugia pahangi [17]
  inhibition (INH): 4%
Brugia pahangi [20]
  inhibition (INH): 10%
Trichuris muris [24]
  inhibition (INH): 13%
Candida albicans [38]
  Activity: >50%
Trichuris muris [27]
  inhibition (INH): 6%
Brugia pahangi [28]
  inhibition (INH): 7%
Brugia pahangi [29]
  inhibition (INH): 11%
Trichuris muris [35]
  inhibition (INH): 20%

## CN(CCc1ccccc1)CC(O)(Cn1cncn1)c1ccc(F)cc1F.Cl (stereo not drawn)
Trichuris muris [3]
  inhibition (INH): 15%
Trichuris muris [13]
  inhibition (INH): 10%
Saccharomyces cerevisiae [39]
  log2(ratio): -2.17
Saccharomyces cerevisiae [40]
  log2(ratio): -4.93
Saccharomyces cerevisiae [41]
  log2(ratio): -2.45
Brugia pahangi [15]
  inhibition (INH): 19%
Brugia pahangi [17]
  inhibition (INH): 14%
Brugia pahangi [20]
  inhibition (INH): 32%
Trichuris muris [24]
  inhibition (INH): 0%
Saccharomyces cerevisiae [42]
  log2(ratio): -5.53
Trichuris muris [27]
  inhibition (INH): 15%
Brugia pahangi [28]
  inhibition (INH): 6%
Brugia pahangi [29]
  inhibition (INH): 8%
Saccharomyces cerevisiae [43]
  log2(ratio): -3.12
Trichuris muris [35]
  inhibition (INH): 1%
